The text below walks through data of the EternaBench riboswitch data.

The subject of the series is MS2 coat protein. The series is described as follows: apparent Kd, MS2 coat protein; higher = weaker binding; RNA-MaP array; FMN 200 µM where present. In outline:
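In 100 mM Tris-HCl pH 7.5, 80 mM KCl, 4 mM MgCl2, BSA, DTT, yeast tRNA and Tween-20, SNAP-549-labelled MS2 coat protein was titrated from 0.7 or 1.5 nM, doubling to 3 µM, over designs transcribed by stalled E. coli RNA polymerase on Illumina sequencing-chip clusters. This was done first without ligand, then with ligand held constant. After green signal was normalised to red-channel RNA signal and control-cluster median Fmax, the apparent Kd was taken as the median of filtered per-cluster binding-curve fits.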

Setting [1] is: designed as: ON switch for flavin mononucleotide, no ligand.
Where [2] appears, read: ligand present: flavin mononucleotide, designed as: ON switch for flavin mononucleotide.
Where [3] appears, read: designed as: OFF switch for flavin mononucleotide, no ligand.
[4] abbreviates: ligand present: flavin mononucleotide, designed as: OFF switch for flavin mononucleotide.

The apparent Kd is a dissociation constant that holds for the conditions of the assay. For the sequence “UCCGAAUCGUAGAAGGGUGACAUGAGGAUCACCCAUGUGCAGCAGCCGUGAACGGCCAUGCUGCCACAGGAUAUACGAUGGAGU”, the “apparent Kd” value runs as follows: under setting [1], 41.1 nM; under setting [2], 56.2 nM.

Take “AUUAUUUAGUAGAAGGACGACUAUUAAUAUUUCGUAGGAUAUACUAUUUACAUGAGGAUCACCCAUGUUUAAAUGGAACAAUGU”: the “apparent Kd” value by setting is: under setting [3], 11.2 nM; under setting [4], 14 nM.

For the sequence “GCUGGCAUGCAAGGAUAUCCUUCCGAGUAGGAAGGAGAAGGUGCUUGUGGGACAUGAGGAUCACCCAUGUAUGUUGGCCACGAC”, the “apparent Kd” value by setting is: under setting [1], 134 nM; under setting [2], 79.2 nM.

In the case of “UUAAUUAAUUAAUUGCAGAUUACAUGAGGAUCACCCAUGUAUAAGGAUAUCGUCAGGAAUACUGACGAGAAGGUAUACAACUGC”, the “apparent Kd” value turned out to be 20.3 nM under setting [3] and 25.4 nM under setting [4].

Take “AGUCCAGAAGGAUAUACAUAGGUGAUAAAAAAAAAAAAACUACAUGAGGAUCACCCAUGUAGAAGGUCUGGACA”: the “apparent Kd” value was 61.9 nM under setting [3] and 40 nM under setting [4].

Consider “AAAACAUGAGGAUCACCCAUGUAUAGAUCGGUUGAUAGGAGUGAGGAUAUGCUUAAAAUAAGGUAGCAGAAGGCACUGGGUACA”, for which the “apparent Kd” value runs as follows: under setting [1], 37.1 nM; under setting [2], 40.1 nM.

As to “ACAGGUGCAGGAUAUACAUGAGGAUCACCCAUGUGAUUAGCAGUCCUCGGACUGCAAUGUAGAAGGGCACCUGU”, the “apparent Kd” value by setting is: under setting [3], 327 nM; under setting [4], 1120 nM.

On to “GCACGACAUGUAGGAUAUCGAGCGCCGGGCGCUCGAGAAGGACAUGAGGAUCACCCAUGUAUUCUGAGUGACCGAGGUCGUUGC”, for which the “apparent Kd” value under setting [3] stood at 47.9 nM and the “apparent Kd” value under setting [4] is 431 nM.

On to “CCGUUGGGCUAGAAGGCUCCGGGAGAGCCGCGGAGAGGAUAUAGCACAUGAGGAUCACCCAUGUGGUAUGACCUUAUGUAAUCA”, for which the “apparent Kd” value is, setting by setting: under setting [3], 33.7 nM; under setting [4], 62.9 nM.

For the sequence “CCUUCACAUGAGGAUCACCCAUGUCCUAGUCCGUCAGGAUAUAGCCUGCAUCCGCUGUGGCUAGAAGGGACUGCUG”, the “apparent Kd” value is, setting by setting: under setting [1], 135 nM; under setting [2], 207 nM.

For “AGCAACAUGAGGAUCACCCAUGUUGGUUCGAAAACGGACUCACAGGAUAUGCAGCGUGAUCGCUCGCAGAAGGGUGCGUCCUCA”, the “apparent Kd” value stood at 51.2 nM under setting [1] and 38.7 nM under setting [2].

With “GAAAUUACAUGAGGAUCACCCAUGUAGGAUAUCGCUAUUGUAAUCAUGUUACAUGAUUACAAUAGCGAGAAGGACGUGAGAAAG”, the “apparent Kd” value under setting [3] was found to be 22.9 nM and the “apparent Kd” value under setting [4] came to 25.6 nM.

For “GAUAGACAUGAGGAUCACCCAUGUGAGGAUAUGCGUACGUUGUCAGUAGGCGACGUGCGCAGAAGGCGCAAGUU”, the “apparent Kd” value reads like this: under setting [3], 77.1 nM; under setting [4], 46.5 nM.

As for “UUAAUUAAUUAAUUGCAGAAACAUGAGGAUCACCCAUGUAUAUAGGAUAUCGUCAGGAAUACUGACGAGAAGGAUAUACACUGC”, the “apparent Kd” value under setting [3] turned out to be 23.4 nM and the “apparent Kd” value under setting [4] was 32.5 nM.

Consider “UAUAUGUCAGGAUAUUAGUAGUGGACGAAUAAGACUACUGCUGAGAAGGGACAUGAGGAUCACCCAUGUUCCUC”, for which the “apparent Kd” value is, setting by setting: under setting [3], 20.2 nM; under setting [4], 172 nM.

For “AUCAGCUCGUCAGGAUAUAUAUCACUGCUUCGGCAGUGUAUUAAGAUCACAUGAGGAUCACCCAUGUAGAAGGGACGAGCUGAU”, the “apparent Kd” value under setting [3] stood at 16.8 nM and the “apparent Kd” value under setting [4] was 20.2 nM.

In the case of “GACGGAUGUAUAGGAUAUCGACUGGAAUACAGUCGAGAAGGAUACAUGAGGAUCACCCAUGUAACCGUCAAUAAUAAUAAUAAU”, the “apparent Kd” value is, setting by setting: under setting [3], 14 nM; under setting [4], 29.7 nM.

As for “GUCGGAAACGACAAUGAUAGGACUGAGGAUAUACAUAAAUAAAUCCUUACAUGAGGAUCACCCAUGUAGAAGGCAGUCCUAUCU”, the “apparent Kd” value is 47.2 nM under setting [3] and 590 nM under setting [4].

Take “CGUGCUAUGUAGAAGGCAGAAAAGAUUCAGAUCUGAGGAUAUACAUGAGGAUCACCCAUGUUAUGCACCAGCACGAGAGUGCAC”: the “apparent Kd” value reads like this: under setting [3], 6.69 nM; under setting [4], 7.03 nM.

For the sequence “UGAUUGGACAGAGGAUAUACGUGCUAGAGAUACUAGCAAAAUAUCCUCACAUGAGGAUCACCCAUGUAGAAGGCUGUCCAAUCU”, the “apparent Kd” value is, setting by setting: under setting [3], 17.3 nM; under setting [4], 85.1 nM.

As to “AUCAGCUCGUCAGGAUAUACAUCACUGCUUCGGCAGUGUAUCAUAACAACAUGAGGAUCACCCAUGUAGAAGGGACGAGCUGAU”, the “apparent Kd” value under setting [3] is 23.8 nM and the “apparent Kd” value under setting [4] was 34.7 nM.

For the sequence “ACGUGUAAUACAGGAUAUGUUAUGGAUUAAUCAACCAGUUAUUACGUUUCGACAGAAGGGUAUACAUGAGGAUCACCCAUGUUA”, the “apparent Kd” value worked out at 22.3 nM under setting [3] and 17.9 nM under setting [4].

Consider “CUGAUGUUAGGAUAUCAGGUCGCGCACGAAGGCGCGCGGCAUGAGAAGGAACAUGAGGAUCACCCAUGUGACGA”, for which the “apparent Kd” value runs as follows: under setting [3], 48.4 nM; under setting [4], 145 nM.

“CGAUAAAGCUGAGGAUAUGAGAAUAGAAAGAAAUCAGAAGGCAGACAUGAGGAUCACCCAUGUGAGUUCUCGAGAUUAGAUAUU”: the “apparent Kd” value by setting is: under setting [3], 25.2 nM; under setting [4], 60.6 nM.

Regarding “UAUAUAUAGUAAGGAUAUGUAUUAAUUUUAUGAACAGAAGGUACUGACAUGAGGAUCACCCAUGUUUUAGUGUGGGCAUGUAGA”, the “apparent Kd” value under setting [3] was found to be 85.5 nM and the “apparent Kd” value under setting [4] came out at 122 nM.

For the sequence “UUUGCAUUCCGAGGAUAUUCAUUUAAUGUCUUCACAUGAGGAUCACCCAUGUGGCGCUUGCGCCGGGAGAAGGCGGUUUGCUUU”, the “apparent Kd” value reads like this: under setting [1], 28.6 nM; under setting [2], 29.3 nM.

With “CCGUCGCUUAGCGCUCCUCAUACAUGAGGAUCACCCAUGUACAGAAGGCGGAGGGCCAGGCCCACCGAGGAUAUGUAAGUGUGA”, the “apparent Kd” value runs as follows: under setting [3], 73 nM; under setting [4], 73.2 nM.

“GGGCAUAUUACAUGAGGAUCACCCAUGUCAGAAAGGGUAAUCAGAAGGUACUAUUAGAGAAAGAGUAAGGAUAUGAUUAUGCCC”: the “apparent Kd” value runs as follows: under setting [1], 486 nM; under setting [2], 40.6 nM.

For the sequence “CGGUCUUGCAACUAUUUGUUUCACAUGAGGAUCACCCAUGUCAGAAGGAGGUGCAUAUAUUAGACCUAGGAUAUGACGUGUAAA”, the “apparent Kd” value was 9.79 nM under setting [3] and 28.4 nM under setting [4].

In the case of “AGAUCGAGUGUGAGGAUAUUGACCGGACGACCCAUCGAGAAGGCACAUGAGGAUCACCCAUGUGAUUCGGCUCA”, the “apparent Kd” value runs as follows: under setting [3], 17.7 nM; under setting [4], 26.4 nM.

For “AGCGAACAUGAGGAUCACCCAUGUGAAAAACAUAGAGGAUAUGUCGCAUGAGUGUAAAAGACAGAAGGCUAUCGCA”, the “apparent Kd” value under setting [1] was 225 nM and the “apparent Kd” value under setting [2] came out at 54.8 nM.

“GUAAGCGUAGGAUAUACAUGAGGAUCACCCAUGUCAGUUUUGCACUCUCGGGUGUGCUGUAGAAGGGCGUUACU”: the “apparent Kd” value under setting [3] came to 172 nM and the “apparent Kd” value under setting [4] was found to be 208 nM.

Turning to “AGCUGUGGCCGAGGAUAUCUAACAAUCCAAACCGAAAUAUAAUCGGACAUGAGGAUCACCCAUGUAGAGAAGGCGGUCUCAGCA”, the “apparent Kd” value by setting is: under setting [3], 48.1 nM; under setting [4], 65 nM.

Regarding “AUGUAGGAAGGAUAUAUAUGGAGCAUGCGUCUCUGAACAUUACAUGAGGAUCACCCAUGUAGAAGGUCCGCGGA”, the “apparent Kd” value is, setting by setting: under setting [3], 24.1 nM; under setting [4], 33.1 nM.

Consider “GUACGGAGGGAGAAGGGCUAGAAGGUCCAGCUUAUGUGUGUUGCAACAUGAGGAUCACCCAUGUAGCAGGAUAUCCCUUGUACA”, for which the “apparent Kd” value by setting is: under setting [3], 12.5 nM; under setting [4], 36.9 nM.

For “UAGAUGGGAGGAUAUACGUAGAUGCAGAUUCGUGUGGUGCUACAUGAGGAUCACCCAUGUAGAAGGCCCGUCUU”, the “apparent Kd” value runs as follows: under setting [3], 17 nM; under setting [4], 98.1 nM.
